Data set [1] is described as follows: Growth inhibition of mouse BAF3 cells after 72 hrs by CellTiter-Glo or CCK-8 assay. It is filed as cell-based. The essentials: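 Isogenic murine BaF3 cells transformed with TEL-fused kinases, whose proliferation depends on the fused kinase, were used. Parental BaF3 cells served as the general selectivity counter-screen. The anti-proliferative read-out was reported as GI50.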
(In general: Cellular ATP, detected with luciferase, serves as a proxy for viable cell number.)

Data set [2] addresses T1, Cytoplasmic tyrosine-protein kinase BMX (Homo sapiens) (UniProt P51813).
T1 sequence (whole entry): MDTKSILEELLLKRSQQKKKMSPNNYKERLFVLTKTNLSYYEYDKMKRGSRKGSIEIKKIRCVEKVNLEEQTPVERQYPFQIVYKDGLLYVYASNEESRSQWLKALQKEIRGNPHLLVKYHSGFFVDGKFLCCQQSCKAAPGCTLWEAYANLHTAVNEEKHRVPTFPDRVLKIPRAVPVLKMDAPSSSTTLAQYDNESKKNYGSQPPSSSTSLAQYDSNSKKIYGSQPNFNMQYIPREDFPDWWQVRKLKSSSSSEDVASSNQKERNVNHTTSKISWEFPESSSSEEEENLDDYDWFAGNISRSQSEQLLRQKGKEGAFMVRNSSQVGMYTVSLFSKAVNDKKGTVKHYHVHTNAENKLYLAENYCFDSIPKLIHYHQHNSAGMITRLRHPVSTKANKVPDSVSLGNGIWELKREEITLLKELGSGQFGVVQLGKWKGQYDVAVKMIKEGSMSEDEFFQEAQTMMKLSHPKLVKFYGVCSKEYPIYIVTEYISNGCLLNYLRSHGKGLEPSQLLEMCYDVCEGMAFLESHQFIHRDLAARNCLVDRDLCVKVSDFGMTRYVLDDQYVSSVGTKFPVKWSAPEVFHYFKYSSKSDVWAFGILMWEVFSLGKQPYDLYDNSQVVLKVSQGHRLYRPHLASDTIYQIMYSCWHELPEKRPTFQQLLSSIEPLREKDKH

The GI50 is the concentration that inhibits growth by half. In data set [1], `Cc1ccc(Nc2ncc3c(n2)N(C)C(=O)N(c2cc(NC(=O)c4cccc(C(F)(F)F)c4)ccc2C)C3)cn1` registered a GI50 at 72 h of 120 nM.
As to `C=CC(=O)Nc1cc(Nc2ncc(C(=O)Nc3cc(NC(=O)c4ccc5c(c4)OCCO5)ccc3C)c(NC)n2)ccc1C`, in data set [2], the GI50 amounted to 155 nM. Moreover, the GI50 at 72 h in data set [1] is more than 10000 nM.
In the case of `C=CC(=O)Nc1cc(Nc2ncc(C(=O)Nc3cc(NC(=O)c4ccc(OC)cc4)ccc3C)c(NC)n2)ccc1C`, in data set [2], growth was halved (GI50) at 1100 nM. For the same compound, in data set [1], the GI50 at 72 h is more than 10000 nM.
The matching figures for `C=CC(=O)Nc1cc(Nc2ncc(C(=O)Nc3cc(NC(=O)c4cc(OC)cc(OC)c4)ccc3C)c(NC)n2)ccc1C`: 119 nM and more than 10000 nM.
Consider `C=CC(=O)Nc1cc(Nc2ncc3c(n2)N(C)C(=O)N(c2cc(NC(=O)c4cc(OC)c(OC)c(OC)c4)ccc2C)C3)ccc1C`, for which, in data set [2], the GI50 was 5930 nM. Moreover, the GI50 at 72 h in data set [1] was more than 10000 nM.
Compound `C=CC(=O)Nc1cc(Nc2ncc3c(n2)N(C)C(=O)N(c2cc(NC(=O)c4ccc5c(c4)OCO5)ccc2C)C3)ccc1C` showed a GI50 in data set [2] of 230 nM. The compound also gave a GI50 at 72 h in data set [1] of more than 10000 nM.
Compound `C=CC(=O)Nc1cc(Nc2ncc3c(n2)N(C)C(=O)N(c2cc(NC(=O)[C@H]4CC[C@H](C(F)(F)F)CC4)ccc2C)C3)ccc1C` showed a GI50 in data set [2] of 5900 nM. Further, the GI50 at 72 h in data set [1] was more than 10000 nM.
The like results for `C=CC(=O)Nc1cc(Nc2ncc(C(=O)Nc3cc(NC(=O)c4cccc(OC)c4)ccc3C)c(NC)n2)ccc1C` were, in that order, 6000 nM and more than 10000 nM.
The matching figures for `C=CC(=O)Nc1cc(Nc2ncc3c(n2)N(C)C(=O)N(c2cc(NC(=O)[C@H]4CC[C@H](CCC)CC4)ccc2C)C3)ccc1C`: 640 nM and 7400 nM.
The matching figures for `C=CC(=O)Nc1cc(Nc2ncc3c(n2)N(C)C(=O)N(c2cc(NC(=O)c4ccc(OC)cc4)ccc2C)C3)ccc1C`: 1070 nM and more than 10000 nM.
Compound `C=CC(=O)Nc1cc(Nc2ncc3c(n2)N(C)C(=O)N(c2cc(NC(=O)c4cc(C)ccc4F)ccc2C)C3)ccc1C` gave a GI50 in data set [2] of 31 nM. Also, in data set [1], the GI50 at 72 h was more than 10000 nM.
The matching figures for `C=CC(=O)Nc1cc(Nc2ncc3c(n2)N(C)C(=O)N(c2cc(NC(=O)[C@@H](N)CC(C)C)ccc2C)C3)ccc1C`: 130 nM and more than 10000 nM.
The matching figures for `C=CC(=O)Nc1cc(Nc2ncc3c(n2)N(C)C(=O)N(c2cc(NC(=O)c4ccc(C)c(C(F)(F)F)c4)ccc2C)C3)ccc1C`: 1240 nM and more than 10000 nM.
The like results for `C=CC(=O)Nc1cc(Nc2ncc3c(n2)N(C)C(=O)N(c2cc(NC(=O)c4cc(OC)cc(OC)c4)ccc2C)C3)ccc1C` were, in that order, 690 nM and more than 10000 nM.
For `C=CC(=O)Nc1cc(Nc2ncc3c(n2)N(C)C(=O)N(c2cc(NC(=O)c4ccccc4OC)ccc2C)C3)ccc1C`, the GI50 in data set [2] came to 3010 nM. This compound displayed a GI50 at 72 h in data set [1] of more than 10000 nM.
For the compound `C=CC(=O)Nc1cc(Nc2ncc3c(n2)N(C)C(=O)N(c2cc(NC(=O)c4ccc5c(c4)CCCC5)ccc2C)C3)ccc1C`, in data set [1], the GI50 at 72 h was more than 10000 nM.
On the same count and under the same terms, the figure for `C=CC(=O)Nc1cc(Nc2ncc3c(n2)N(C)C(=O)N(c2cc(NC(=O)[C@@H](N)Cc4ccccc4)ccc2C)C3)ccc1C` is more than 10000 nM.
With `C=CC(=O)Nc1cc(Nc2ncc3c(n2)N(C)C(=O)N(c2cc(NC(=O)c4ccc(N(C)C)cc4)ccc2C)C3)ccc1C`, the GI50 in data set [2] was found to be 1030 nM. The compound also displayed a GI50 at 72 h in data set [1] of more than 10000 nM.
The like results for `C=CC(=O)Nc1cc(Nc2ncc3c(n2)N(C)C(=O)N(c2cc(NC(=O)c4cc(OC)ccc4OC)ccc2C)C3)ccc1C` were, in that order, 3000 nM and more than 10000 nM.
Take `C=CC(=O)Nc1cc(Nc2ncc(C(=O)Nc3cc(NC(=O)c4ccc5c(c4)OCO5)ccc3C)c(NC)n2)ccc1C`: in data set [2], the GI50 came to 1080 nM. In data set [1], this compound came in with a GI50 at 72 h of more than 10000 nM.
In data set [1], `C=CC(=O)Nc1cc(Nc2ncc3c(n2)N(C)C(=O)N(c2cc(NC(=O)c4cccc(C(F)(F)F)c4)ccc2C)C3)ccc1C` displayed a GI50 at 72 h of 740 nM.
